UPR XBP1 act: activators of adaptive arm of unfolded protein response (XBP1). CHO-XBP1 luciferase reporter, IRE1-XBP1 UPR activation, luminescence; percent of tunicamycin response, DMSO as zero. activation, % at 20 µM. 0.33% of 330,000 active;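 active = versus positive control, 20 µM dose yields 30% or more activation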;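 note: 100% = tunicamycin at 10 µg/mL and 0% = DMSO only wells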
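incubation = overnight seeding at 37 °C, 6 h compound treatment at 37 °C | assay system = CHO-XBP1 cells stably carrying IRE1-XBP1-driven luciferase reporter | input = 1000 cells per well | detection = luciferase luminescence | dosing = single point, 20 µM final compound, 1% DMSO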
T cruzi repl: blocks replication of Trypanosoma cruzi | T. cruzi beta-gal in NIH3T3, luminescence, 90 h | inhibition, % (test concentration not listed) | 1.4% of 300,000 active;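 active = mean inhibition across valid replicates above about 55%, limit read from the data; inconclusive = mean below that limit but half or more replicates reach it; inactive = mean below it, under half of replicates reach it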;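 note: signal also drops with host cell toxicity which is not excluded here; 0% = plate median of DMSO wells and 100% = zero luminescence signal; higher percent means less beta-gal luminescence so fewer parasites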
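System: NIH/3T3 fibroblasts plus reporter T. cruzi. Medium: DMEM plus 2% FBS. Probe or stimulus: 5000 reporter trypomastigotes per well. Compound: single 50 nL compound addition per well in DMSO. Incubation: co-culture of at least 90 h after 3 h attachment. Detection: GalScreen β-gal luminescence, detergent lysis, 60 min. Evaluation: parasite load inhibition, %.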
UPR CHOP act: apoptotic UPR (CHOP) activation; 0.34% of 330,000 active; CHO-CHOP luciferase reporter, luminescence; percent of tunicamycin response over DMSO baseline; activation, % at 10 µM; AID 449763;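 active = at 10 µM dose, activation of 40% or more, normalized to positive control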;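 note: 100% = tunicamycin at 10 µg/mL and 0% = DMSO alone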
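Assay system: CHO cells with stable CHOP pathway luciferase reporter; Buffer or medium: F12 plus 10% serum; Times: 16-18 h cell attachment, then 6 h compound exposure, 37 °C; Signal: luciferase luminescence; Read-out basis: percent activation relative to tunicamycin control; Control set: tunicamycin high control, DMSO low control.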
Lmaj promast: Leishmania major promastigote growth inhibition | Leishmania major promastigotes, resazurin fluorescence viability | inhibition, % at 10 µM | 9% of 200,000 active; in the data active = inhibition above about 50%;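 note: promastigotes grown with compound for 44 hours at 28 °C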
Dynein cargo inh: blocks dynein driven cargo transport along microtubules | 3617.4 mouse cells, GR-EGFP nuclear translocation imaging; test concentration mostly 20 µM; stimulated with dexamethasone, 1 µM; active compounds read low | z-score, hits read low | 0.47% of 220,000 active | AID 1381;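 active = plate z-score of nuclear minus cytoplasmic receptor signal below a set negative limit, without overly bright fluorescence or cell loss, cut at about -3.5 in these data, passing the limit was not always enough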;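 note: z-score of nuclear minus cytoplasmic ring GR-EGFP intensity difference per well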
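Buffer or medium: tetracycline-free induction medium containing charcoal-stripped FBS / Reagent: dexamethasone agonist, 1.0 µM final, for 30 min / Technique: automated 10x imaging of fixed Hoechst-stained cells / Times: induction 48 h, compound 1 h, agonist 30 min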
CHOP inhibitor: blocks CHOP induction under ER stress. CHO-K1 CHOP-promoter luciferase, tunicamycin-induced, 15-18 h. inhibition, % at 10 µM. 3.8% of 220,000 active;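 active = compounds that reduced the stress-induced luciferase reporter signal by more than about 70% of percent inhibition, limit read from the data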;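 note: 0% = tunicamycin plus vehicle and 100% = wells without tunicamycin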
Lmaj promast 1uM: L. major promastigote growth inhibition, 1 uM repeat. shares compounds with Lmaj promast. resazurin fluorescence, 48 h. inhibition, % at 1 µM. 13% of 1,100 active. AID 1258;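 active = inhibition above about 50% in both repeat tests, limit read from the data; inconclusive = one repeat under the set limit, the other over it; inactive = both repeats under the set limit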
* marks the source's active call; other numbers are inactive results; ? = inconclusive; . = no result shown. Many of the other results were omitted from the sample, so hits are more common in it than they were.

SMILES	UPR XBP1 act	T cruzi repl	UPR CHOP act	Lmaj promast	Dynein cargo inh	CHOP inhibitor	Lmaj promast 1uM
Cc1cccc(NC(=S)N/N=C/C(C)c2ccccc2)c1C (stereo unspecified)	0	2	2	43	0.62	-10	.
CC1CCCC(NC(=O)CSc2ccc(F)cc2)C1C (stereo unspecified)	-1	-1	1	-2	-1.8	16	.
Nc1nnnn1CC(=O)N/N=C/c1ccccn1	2	-6	3	.	-0.46	1	.
Cc1cccc(C)c1NC(=O)C[N+](C)(C)C	.	.	.	.	.	-8	.
Cc1ccc(/C=C(\NC(=O)c2ccccc2)C(=O)OCc2ccccc2)cc1	-2	8	-1	63*	0.41	23	-2
Cc1ccc(NC(=O)[C@@H]2CCCN2S(=O)(=O)c2ccccc2F)cc1S(=O)(=O)N1CCOCC1	-1	-10	0	2	0.24	0	.
O=C(CSc1nc2ccccc2[nH]1)N1CCN(c2ccc(F)cc2)CC1	-2	-3	-2	58*	-0.5	32	-3
CCCc1cc(=O)oc2cc(OCC(=O)Nc3ccc(S(N)(=O)=O)cc3)ccc12	-3	-11	0	.	.	.	.
O=C(CN1CCCCC1)N/N=C/c1ccc(Cl)cc1	0	-3	3	.	.	.	.
CC(C)(C)c1ccc(C(=O)N2CCC(=O)N(C(COCc3ccccc3)Cc3ccccc3)CC2)cc1 (stereo unspecified)	-5	9	2	52*	1.7	20	-22
CCOC(=O)c1ccc(NC(=S)N2CCSC2c2ccc(Cl)cc2)cc1 (stereo unspecified)	.	0	.	60*	3.1	45	-11
COc1ccc(-c2csc(NC(=S)NC(=O)/C=C/c3ccc(C(C)C)cc3)n2)cc1OC	5	34	1	.	.	.	.
CCc1nc2ccccc2c2nc3ccccc3n12	2	-24	-3	87*	-0.19	-5	-15
COc1ccccc1N1Cc2ccccc2C1	-3	40	-1	91*	0.61	-4	-10
COc1ccc(CN2CCNC(=O)C2CC(=O)NCCCC2CCCC2)c(F)c1 (stereo unspecified)	1	17	2	.	.	.	.
CCOC(=O)c1c(S(=O)(=O)NCC(=O)Nc2cccc(C)c2)c(C)n(C)c1C	-5	11	-1	.	.	.	.
COc1cc(Cl)c(S(=O)(=O)N2CCCC2)cc1Cl	3	-4	0	-2	-0.052	19	.
Nc1nsc2ccccc12	-1	?	14	100*	-0.71	22	95*
CCC(C#CCN1CCCCC1)(CC)OCCC#N	4	4	1	65*	0.25	-17	-4
CC(C)(C)N(Cc1ccccc1)C(=O)c1ccc(Cl)cc1[N+](=O)[O-]	1	-3	2	13	0.39	34	.
COc1ccccc1-n1cnc2c(c1=O)c1nc3ccccc3nc1n2-c1ccc(C)c(C)c1	.	31	.	97*	0.034	84*	97*
CC1CCN(S(=O)(=O)c2ccc(NC(=O)Cc3ccccc3)cc2)CC1	0	13	-1	9	-0.15	85*	.
CC(/C=N/NC(=O)c1cc(-c2ccncc2)nc2ccccc12)=C\c1ccco1	22	-14	0	89*	-0.16	21	19
NCCCCCc1nnc(SCc2cccc(Cl)c2)o1	5	-4	-1	98*	-0.38	46	-6
CN(C)CC/C=C1\c2cc(F)ccc2CSc2ccccc21	1	9	0	72*	0.33	38	-5
SMILES	UPR XBP1 act	T cruzi repl	UPR CHOP act	Lmaj promast	Dynein cargo inh	CHOP inhibitor	Lmaj promast 1uM
Cc1ccc(-n2nc3c(c2NC(=O)c2ccc(F)c(F)c2)CS(=O)(=O)C3)cc1	-4	-1	0	.	.	.	.
CC1=Nc2ccccc2/C1=C/c1sc(=N)n(-c2nccs2)c1O	11	63*	18	100*	3.6	-33	-2
CN(c1ccccc1)c1ccc(/C=C(\C#N)c2nnc3n2CCCCC3)cc1[N+](=O)[O-]	-2	-11	1	56*	-1.1	-4	14
O=C(C1=C[C@H](c2ccc(Br)cc2)C[C@H](OCCCCO)O1)N1CCN(Cc2ccc3c(c2)OCO3)CC1	3	65*	0	84*	-0.27	12	-12
COCCCNC(=O)c1ccc(N2CCCC2)c(NS(=O)(=O)c2ccc(C)cc2)c1	2	-11	0	4	0.22	3	.
Cc1ccc2nc3cc([N+](=O)[O-])cc([N+](=O)[O-])c3cc2c1	.	.	.	101*	-6.3*	95*	100*
Cc1cccc(NC(=S)NC(=O)c2oc3ccccc3c2C)n1	9	-10	3	.	.	.	.
CCCCCCc1cc2cc(C(=O)Nc3ccccc3)c(=O)oc2cc1O	7	5	14	86*	0.63	71*	4
Cc1cccc(OC(C)C(=O)NC2CCS(=O)(=O)C2)c1C (stereo unspecified)	-4	-13	1	.	.	.	.
Cn1nccc1C(=O)N1CCN(S(=O)(=O)c2ccc(Br)s2)CC1	-4	0	0	.	.	.	.
CCOC(=O)Cn1cc(/C=C/[N+](=O)[O-])c2ccccc21	-3	-7	1	36	0.078	-18	.
Cc1ccc(C2=CSC3=NNC4(CCCCC4)NN23)cc1	-2	18	4	55*	0.36	-30	-12
O=C(COc1ccccc1)NC1CCSC1=O (stereo unspecified)	-2	-17	0	-8	-0.66	2	.
CCN(CC)CCN(C)C1CCC(c2ccccc2)CC1 (stereo unspecified)	.	.	.	94*	-0.52	-9	76*
O=C(c1sc2ccccc2c1Cl)N(Cc1ccccc1Cl)C1CCS(=O)(=O)C1 (stereo unspecified)	2	24	-1	100*	0.7	12	-2
Cc1noc(C)c1S(=O)(=O)N1CCC(C(=O)c2ccccc2)CC1	-2	8	-1	.	0.021	3	.
Cc1nc(N/N=C/c2ccc(O)cc2O)cc(N2CCOCC2)n1	3	13	3	.	.	.	.
COC(=O)c1cc2ccsc2n1Cc1nc(-c2ccc(OC)cc2)oc1C	-5	13	1	100*	0.032	8	93*
COc1ccc(NC(=O)CSCC(=O)N(C)Cc2ccc3c(c2)OCCO3)cc1	-3	.	-1	.	.	.	.
O=C1CSC(c2cn(-c3ccccc3)nc2-c2cc3ccccc3oc2=O)N1Cc1ccccc1 (stereo unspecified)	-1	42	0	61*	-0.76	7	1
O=C(Nc1ccc(S(=O)(=O)Nc2cnc3ccccc3n2)cc1)c1ccc(Cl)c([N+](=O)[O-])c1	-1	-8	1	.	.	.	.
COc1ccc(CCN2C(=O)CC(Cc3ccccc3)C2=O)cc1OC (stereo unspecified)	-3	-6	1	.	-0.48	8	.
COc1ccc(CC(=O)Nc2ccc(F)c(F)c2F)cc1S(=O)(=O)N1CCOCC1	-1	.	2	.	.	.	.
CCSC1=NCCN1C(=O)C(C)(C)Oc1ccc(Cl)cc1	-4	-6	0	65*	-0.75	-2	3

Assay outcomes from PubChem BioAssay.
